Each structure is given as a SMILES string.

A short description of the data set: Toxicity liver stage against HepG2, at 10uM. Type of data set: cell-based. Further details: test concentration 10 uM, cell line HepG2-A16-CD81EGFP. The conditions noted are these: human, HepG2-A16-CD81EGFP cells; read-out: INHIBITION
In a few lines:
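Uninfected HepG2-A16-CD81EGFP cells, 3 × 10^3 per well, 1536-well, plated on prespotted compound at 10 μM final, parasite-free screening media added to match infected plates; puromycin 10 μM positive, DMSO 0.5% negative; run in parallel with 48 h PbLuc assay at 37 °C, 5% CO2; viability by CellTiter-Glo luminescence, normalized to controls.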
With `CS(=O)(=O)NCC1CCCCN1C(=O)c1csc(-c2ccsc2)n1` (configuration not stated), the cytotoxicity at 10 µM is -5.89%.

As for `COc1cccc(-c2nc(C)c(C(=O)N[C@@H](CC(C)C)C(=O)O)s2)c1`, the cytotoxicity at 10 µM was 4.21%.

In the case of `O=C(NCC1CCCO1)c1cc(-c2ccc3c(c2)CCO3)n[nH]1` (configuration not stated), the cytotoxicity at 10 µM was -8.13%.

Turning to `CCc1c(C)nc(-n2nc(-c3cccs3)cc2N)[nH]c1=O`, the cytotoxicity at 10 µM was -4.47%.

Consider `CN(C)C(CNC(=O)NCCOc1ccccc1)c1ccco1` (configuration not stated), for which the cytotoxicity at 10 µM was -6.2%.

In the case of `COCCNC(=O)c1nc(-c2ccc3cc[nH]c3c2)no1`, the cytotoxicity at 10 µM was -0.208%.

Take `CC(=O)N1CCOC(c2c(C(=O)NC(C)(C)C)sc3ccccc23)C1` (configuration not stated): the cytotoxicity at 10 µM worked out at 8%.

In the case of `O=C(Nc1ccc(-c2csnn2)cc1)N1CCCC1`, the cytotoxicity at 10 µM was -3.8%.

Turning to `CN(C)c1ncccc1CNC(=O)CCNc1ncccn1`, the cytotoxicity at 10 µM was -2.22%.

In the case of `CCOCCC(=O)NC(c1noc(C)n1)c1ccccc1F` (configuration not stated), the cytotoxicity at 10 µM came to 0.101%.

`CSCCC(=O)N1CCN(CC(C)(C)O)CC1`: the cytotoxicity at 10 µM was -5.85%.

As for `NC(=O)CSc1ccccc1NCc1nc(C2CC2)no1`, the cytotoxicity at 10 µM came to 1.12%.

In the case of `NC(=O)C1CCN(c2ccc(C(=O)N3CCc4ccccc43)cn2)C1` (configuration not stated), the cytotoxicity at 10 µM is -1.29%.

As for `CN(CCCNC(=O)c1cccc(OCC(N)=O)c1)CC(F)(F)F`, the cytotoxicity at 10 µM is -10.4%.

`Cn1cc(N2CCCC(Nc3ccc4c(c3)NC(=O)CC4)C2=O)cn1` (configuration not stated): the cytotoxicity at 10 µM is -1.61%.

In the case of `CN(CCC#N)C(=O)CN1CCCC1c1cccs1` (configuration not stated), the cytotoxicity at 10 µM was -8.83%.

With `COCCNC(=O)c1cc(OC)ccc1Br`, the cytotoxicity at 10 µM was -4.2%.

With `CCOCCOC(C)C(=O)Nc1ccc2[nH]c(C)cc2c1` (configuration not stated), the cytotoxicity at 10 µM worked out at 5.35%.

Take `Cn1c(C2CC2)nc2cc(NC(=O)C3(O)CCCC3)ccc21`: the cytotoxicity at 10 µM came out at 2.84%.

Consider `O=C1CN(CCCNC(=O)Nc2ccccn2)CCN1`, for which the cytotoxicity at 10 µM is -10.1%.

`COCCN1CCN(CC(O)c2cc(OC)ccc2OC)CC1` (configuration not stated): the cytotoxicity at 10 µM came to 3%.

On to `Cc1ccccc1OCCSc1nnc(CC2CCS(=O)(=O)C2)n1C` (configuration not stated), for which the cytotoxicity at 10 µM was 1.27%.

Consider `O=C(NCCN1CCOCC1)c1cc(Cl)c2c(c1)OCCCO2`, for which the cytotoxicity at 10 µM was -5.29%.

As to `CC1CCN(C(=O)Cn2cc(I)cn2)CC1`, the cytotoxicity at 10 µM is 2.19%.

For the compound `CN(Cc1ccc(Cl)s1)C(=O)c1ccccc1OCC(N)=O`, the cytotoxicity at 10 µM was -9.2%.

With `Cc1cc(NC(=O)NCCc2ccc3c(c2)OCCO3)n(C)n1`, the cytotoxicity at 10 µM is -0.838%.

Turning to `Cc1cc(N(C)C)nc(N2CCN(Cc3nccn3C)CC2)n1`, the cytotoxicity at 10 µM was -4.05%.

For `Cn1cccc(NC(=O)COc2ccc(Br)cc2)c1=O`, the cytotoxicity at 10 µM came out at 8.35%.

For `CC(C)C(=O)NCCCNC(=O)Nc1cc(-c2ccccc2)ns1`, the cytotoxicity at 10 µM came out at 20.3%.

Regarding `CCC(C)(C)C(=O)N1CCN(C2=NCC(C)S2)CC1` (configuration not stated), the cytotoxicity at 10 µM is -144%.

`Cc1occc1C(=O)N1CCC(C(O)c2ccc(F)cc2)CC1` (configuration not stated): the cytotoxicity at 10 µM is -2.69%.

With `CC(=O)N(C)CCc1nc(-c2cc(C(N)=O)co2)cs1`, the cytotoxicity at 10 µM is -4.99%.

`CN(c1ccc(OCc2cnc(Cl)s2)cc1)S(C)(=O)=O`: the cytotoxicity at 10 µM was found to be 0.867%.

Regarding `Cc1ccc(-c2nn3c(nc2=O)-c2ccccc2NC3C(=O)O)cc1C` (configuration not stated), the cytotoxicity at 10 µM worked out at 19.3%.

Turning to `Cc1ccc(NC(=O)N2CCCC(O)C2)c(Br)c1` (configuration not stated), the cytotoxicity at 10 µM was determined as 7.72%.

As for `O=C(N1CCC(O)(C(F)(F)F)C1)C1(c2cccc(Cl)c2)CC1` (configuration not stated), the cytotoxicity at 10 µM is -2.72%.

As for `CCc1nc(N2CCC3(CC2)CC(=O)N(Cc2ccc(Cl)cc2)C3)no1`, the cytotoxicity at 10 µM amounted to 4.48%.

With `Cc1nccc(-c2ccccc2)c1C(=O)N1CC[C@](C)(O)C(C)(C)C1`, the cytotoxicity at 10 µM is -3.45%.

Consider `Cc1ccsc1CCNC(=O)CCC(=O)NC1CCCC1`, for which the cytotoxicity at 10 µM is -2.98%.

As for `CCCc1nnc(N(C)CC2CCN(CC(C)C)CC2)o1`, the cytotoxicity at 10 µM came out at 6.05%.

With `Cn1nnnc1SCCNC(=O)C1CCN(C(=O)C2CC2)CC1`, the cytotoxicity at 10 µM was -5.95%.

With `O=C1CCCN1CCc1noc(-c2ccsc2)n1`, the cytotoxicity at 10 µM was 8.35%.

Turning to `O=C(c1cc(-c2ccco2)nc2c(Cl)cccc12)N1C[C@H]2CNC[C@H]2C1`, the cytotoxicity at 10 µM was -4.23%.

Regarding `CC(C)NC(=O)CNC(C)COc1ccccc1` (configuration not stated), the cytotoxicity at 10 µM was -5.66%.

On to `CCC(CNC(=O)c1cc(CC(C)C)nn1C)N(C)CC` (configuration not stated), for which the cytotoxicity at 10 µM is -5.99%.

As to `Cn1cc(C#N)cc1C(=O)N1CCC2(CCCN(CC3CCC3)C2=O)C1` (configuration not stated), the cytotoxicity at 10 µM was -4.3%.

For `Cc1ccc(C)c2c1NC(=O)C2CC(=O)O` (configuration not stated), the cytotoxicity at 10 µM stood at 28.4%.

With `CSc1ccc(CN2CCn3nc(CNC(C)=O)cc3C2)cc1`, the cytotoxicity at 10 µM was determined as 17.4%.

For the compound `CN(Cc1n[nH]c2c1CCCCC2)C(=O)c1cc(-c2cccn2C)n[nH]1`, the cytotoxicity at 10 µM was found to be 3.02%.

Regarding `O=C(O)[C@@H]1CN(C(=O)CSCC2CC2)C[C@H]1c1ccccn1`, the cytotoxicity at 10 µM was found to be 5.35%.

Consider `CCn1c(N)nc2cc(C(=O)N3CCN(c4ccncc4)CC3)cnc21`, for which the cytotoxicity at 10 µM is -8.3%.

`CCCOc1ccc(OCCN2CCOCS2(=O)=O)cc1`: the cytotoxicity at 10 µM came to 5.56%.

Consider `CCn1c(C)nnc1SCCNC(=O)CC1CCc2ccccc21` (configuration not stated), for which the cytotoxicity at 10 µM was -1.26%.

With `Cc1ccc(CSc2nc(N)cc(NCC(=O)N3CCNCC3)n2)cc1`, the cytotoxicity at 10 µM is -4.62%.

Take `Cc1ccc2nc(-c3nc4c([nH]3)CCCNC4=O)cn2c1`: the cytotoxicity at 10 µM turned out to be 4.42%.

Regarding `O=C1N(C2CCCCC2)CCCC12CCN(S(=O)(=O)c1cccnc1)C2` (configuration not stated), the cytotoxicity at 10 µM worked out at 6%.

In the case of `COc1c(C2CCCN2C(=O)CCNc2ncccn2)c(C)nn1C` (configuration not stated), the cytotoxicity at 10 µM is -5.1%.

In the case of `CCc1nc(CN2CCN(C(=O)c3cncnc3CC)CC2)cs1`, the cytotoxicity at 10 µM is -11.4%.

For the compound `c1ccc2oc(CN3CCCC3c3noc(C4CC4)n3)nc2c1` (configuration not stated), the cytotoxicity at 10 µM was -4.04%.

In the case of `Cn1cc(-c2nc(CN3CCCCC3Cn3cncn3)cs2)cn1` (configuration not stated), the cytotoxicity at 10 µM is -17.4%.

As to `Cc1nc(C)n(CC2CCCN2CCOc2ccccc2F)n1` (configuration not stated), the cytotoxicity at 10 µM was -3.21%.

With `Cc1ccc(-c2ncc(C(=O)NCCNC(=O)C3CC3)s2)c(C)c1`, the cytotoxicity at 10 µM is -23.8%.

On to `Cc1ccc(N2CCCC(NCc3c(C)noc3C)C2)nn1` (configuration not stated), for which the cytotoxicity at 10 µM is -5.88%.

On to `NC(Cc1nc(-c2ccccc2)no1)c1ccccc1` (configuration not stated), for which the cytotoxicity at 10 µM was -5.08%.

For `CC1c2ncc(CNC(=O)C3CC3)n2CCN1Cc1ccccn1` (configuration not stated), the cytotoxicity at 10 µM was 8.18%.

As to `CCN1CC[C@@]2(C(=O)N(C)C)CCN(S(=O)(=O)c3ccccc3)CC[C@@H]12`, the cytotoxicity at 10 µM was found to be 1.26%.

On to `CO[C@@H]1CCN(C2CCOCC2)C[C@@H]1Cc1ccccc1`, for which the cytotoxicity at 10 µM was -4.87%.

For the compound `c1csc(N2[C@H](Cn3cncn3)C[C@@H]3CNCC[C@@H]32)n1`, the cytotoxicity at 10 µM is -142%.

Consider `COCc1nn(CC2CC2)c2c1CN(Cc1cncn1C)CC2`, for which the cytotoxicity at 10 µM amounted to 3.94%.

`CC(=O)c1ccc(C(=O)N2C[C@H]3CC[C@@H](C2)N(CC2CCC2)C3)s1`: the cytotoxicity at 10 µM is -5.79%.

With `CN1C(=O)[C@@H]2CC[C@H]1CN(C(=O)c1nnc3n1CCCCC3)C2`, the cytotoxicity at 10 µM is -6.34%.

With `CCn1cc(-n2cc3nc(N4CCC(C)CC4)[nH]cc-3c2=O)cn1`, the cytotoxicity at 10 µM amounted to 6.97%.

The record behind these values is ChEMBL document CHEMBL4513216, “Probing the Open Global Health Chemical Diversity Library for Multistage-Active Starting Points for Next-Generation Antimalarials” (ACS Infect Dis, 2020).
